NPR1 activator – GC-A stimulated cGMP production enhancers – HEK293 GC-A cells, cGMP TR-FRET, EC30 ANP, primary screen | Atrial natriuretic peptide receptor 1 (Homo sapiens), P16066 | hit rate 0.14% among 370,000 | activation, % at 10 µM | 0% at EC30 ANP, 100% saturating ANP | AID 1671463, 2021; in the data active = activation above about 40%
CaV13 FRET inh – Primary screen for inhibitors of IQ motif and Ca2+-dependent inactivation inhibitor domain binding in CACNA1D, Förster resonance energy transfer in living cells, …; HEK cells, CFP/YFP FRET ICDI-IQ, plate reader, 10 min; percent FRET-ratio fall versus neutral wells; inhibition, % at 12.3 µM; hit rate 0.098% among 340,000;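 active = mean replicate inhibition of at least 30% and at least 1% of replicates passing that level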;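 also: 0% = median of the neutral control wells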
GC-B act – human GC-B receptor activators, primary screen, HEK293 GC-B cells, cGMP TR-FRET, EC30 CNP. Atrial natriuretic peptide receptor 2 (Homo sapiens), P20594. 0% at EC30 CNP, 100% saturating CNP. activation, % at 10 µM. hit rate 0.11% among 370,000;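 active = activation at 10 µM reaching about 35% in either raw or pattern-adjusted values, limit read from the data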
Target sequence (P20594 whole entry, looked up): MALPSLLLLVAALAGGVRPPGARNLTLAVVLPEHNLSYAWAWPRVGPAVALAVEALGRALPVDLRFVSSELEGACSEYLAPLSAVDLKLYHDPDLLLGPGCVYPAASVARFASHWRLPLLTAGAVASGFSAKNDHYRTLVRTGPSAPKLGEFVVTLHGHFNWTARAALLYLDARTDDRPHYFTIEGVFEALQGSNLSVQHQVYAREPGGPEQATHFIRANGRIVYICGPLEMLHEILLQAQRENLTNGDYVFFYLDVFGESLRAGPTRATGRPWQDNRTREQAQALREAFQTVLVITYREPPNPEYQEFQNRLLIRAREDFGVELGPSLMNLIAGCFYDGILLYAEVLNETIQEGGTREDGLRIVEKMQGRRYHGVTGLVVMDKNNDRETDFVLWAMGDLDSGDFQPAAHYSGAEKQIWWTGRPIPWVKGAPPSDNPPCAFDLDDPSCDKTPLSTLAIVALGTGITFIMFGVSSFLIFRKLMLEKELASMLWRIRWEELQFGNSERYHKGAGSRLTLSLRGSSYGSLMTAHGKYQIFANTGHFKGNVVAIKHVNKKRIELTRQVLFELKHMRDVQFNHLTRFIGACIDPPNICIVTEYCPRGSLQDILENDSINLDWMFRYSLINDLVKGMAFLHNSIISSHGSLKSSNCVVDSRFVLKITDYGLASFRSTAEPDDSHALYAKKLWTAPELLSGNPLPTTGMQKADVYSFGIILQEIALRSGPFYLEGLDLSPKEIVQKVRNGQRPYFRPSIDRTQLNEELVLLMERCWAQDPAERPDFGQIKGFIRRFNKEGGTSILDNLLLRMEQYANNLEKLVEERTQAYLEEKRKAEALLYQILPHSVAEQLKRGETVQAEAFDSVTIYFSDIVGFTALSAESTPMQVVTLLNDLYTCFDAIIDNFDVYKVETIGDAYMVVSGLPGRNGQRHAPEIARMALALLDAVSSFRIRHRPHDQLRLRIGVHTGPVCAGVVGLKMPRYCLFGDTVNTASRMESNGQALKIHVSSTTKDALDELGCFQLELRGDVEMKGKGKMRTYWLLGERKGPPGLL
N-glyco inh – increase of ERlucT glycosylation luciferase signal, primary screen, N-linked glycosylation inhibitor project, D54 ERlucT cells, luminescence, set 2; D54 ERlucT glycosylation luciferase reporter, 24 h; percent of 100 nM tunicamycin response; reporter increase, % at 12.5 µM; hit rate 0.23% among 360,000;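 active = mean luciferase reporter signal, scaled so untreated is 0 and the glycosylation-blocking control 100, at or above a set limit in every replicate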;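 also: luciferase carries N-glycosylation sites so blocking glycosylation raises the light; 0% = median of neutral control wells and 100% = median of 100 nM tunicamycin wells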
Xi reactivation – activators of inactive X chromosome reactivation, primary screen, imaging, XiGFP fibroblasts, GFP high-content imaging, set 2; activation, % at 7.58 µM; hit rate 0.055% among 360,000; XiGFP mouse fibroblasts, % GFP-positive cells imaging, 3 d; cells co-treated with 5-aza-dC sensitizer; scaled so ellipticine positive control = 100%;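 active = mean normalized replicate activation at least 10% and every replicate at or above 10%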;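 also: 0% = median of on-plate neutral control wells and 100% = ellipticine 6 µM median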
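Material: XiGFP fibroblasts, SV40-immortalized. Buffer or medium: DMEM plus 5-aza-dC sensitizer. Compound: single concentration per compound, delivered by pin transfer. Times: 3 days compound exposure. Controls: ellipticine 6 µM.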
Vif inh – HIV Vif self-association inhibitors, primary screen, imaging, HEK293T, single point. hit rate 0.35% among 340,000. inhibition, % at 7.49 µM. AID 602346, 2012. HEK293T cells, Vif self-association by quenched fluorescence, 24 h; in the data active = inhibition above about 50%, passing the limit was not always enough
The depositor's hits bear a star; ? = inconclusive; . = no result given; + = active, no number. Rows were chosen to be rich in hits. Some 0.7% of all compounds tested hit in one or more screens of this group.

SMILES	NPR1 activator	CaV13 FRET inh	GC-B act	N-glyco inh	Xi reactivation	Vif inh
COc1ccc2c3c(n(C)c2c1)[C@@H](CO)N(Cc1ccccc1)CC31CCN(CC2CC2)CC1	.	.	.	.	0	.
C(=N\Nc1nc2ccccc2[nH]1)/c1ccc2ncccc2c1	-8	-13	-9	45*	0	33
CCN(CC)CCCNc1ccc2ncn3c4ccc(O)cc4c(=O)c1c23	-11	-43	-10	81*	4	.
COc1cccc(N2C(=O)CC(NNC(=O)c3cccs3)C2=O)c1 (stereo not drawn)	3	-3	-1	4	0	4
COCCN(C(=O)CCl)C(C(=O)NC1CCCCC1)c1ccccc1C (stereo not drawn)	-16	-15	-4	30*	0	-2
COCCNC(=O)c1cc2c(=O)n3cccc(C)c3nc2n(Cc2ccncc2)c1=N	11	43*	0	1	.	-11
CO[C@H]1CN(C)C(=O)c2cc(NC(C)=O)ccc2OC[C@H](C)N(CCC(F)(F)F)C[C@@H]1C	.	.	.	.	0	.
O=C(Nc1ccccc1)c1c(F)c(F)c(F)c(F)c1F	-4	-8	7	4	.	30
CCOC(=O)c1cnc(-n2cc(C)cn2)nc1NCc1ccc2c(c1)OCO2	34	-6	45*	-5	.	-14
CCCCCCCCCCCCCCCC[n+]1ccc(/C=N/O)cc1	-19	.	1	87*	?	-4
Cc1ccc(C(=O)N/C(=C\c2sccc2C)C(=O)NCc2ccncc2)cc1	2	-5	1	2	0	0
CCOC(=O)c1cc(-c2ccc(F)cc2)nc2c1c(=O)[nH]c(=O)n2Cc1ccccc1	37	-7	43*	-2	0	-9
CC(C)NC(=O)Nc1ccc2c(c1)C(=O)N([C@@H](C)CO)C[C@H](C)[C@@H](CN(C)CC1CCCCC1)O2	.	.	.	.	0	.
C[C@H](CO)N1C[C@H](C)[C@H](CN(C)C(=O)Nc2ccc3c(c2)OCO3)Oc2ccc(NC(=O)CCC(F)(F)F)cc2CC1=O	.	.	.	.	0	.
C[C@H](CO)N1C[C@H](C)[C@H](CN(C)S(=O)(=O)c2cccs2)Oc2ncc(/C=C/c3ccccc3)cc2C1=O	.	.	.	.	0	.
COc1ccc(S(=O)(=O)N(C)C[C@H]2Oc3ccc(NS(=O)(=O)c4ccccc4)cc3C(=O)N([C@@H](C)CO)C[C@H]2C)cc1	.	.	.	.	0	.
Cc1noc(C)c1S(=O)(=O)Nc1ccc2c(c1)C(=O)N([C@@H](C)CO)C[C@H](C)[C@@H](CN(C)Cc1ccncc1)O2	.	.	.	.	-1	.
O=C1C=C(c2ccc(F)cc2OCc2ccccc2)C[C@@H](c2ccc3c(c2)OCO3)C1	30	-12	39*	0	0	-1
O=C(O)c1cccc2cccc(-c3c4ccc(=O)c(O)c-4oc4c(O)c(O)ccc34)c12	-28	-16	48*	-2	0	3
N#Cc1c(C(F)(F)F)cc(-c2ccco2)nc1SCc1ccccn1	2	.	1	1	.	-4
N#Cc1c(C(F)(F)F)cc(-c2ccco2)nc1SCc1ccncc1	8	-18	0	8	.	+
CCN(CC)c1ccc(CC(=O)NC(C)Cc2ccccc2)cc1 (stereo not drawn)	0	.	-1	2	.	101*
CCN(CC)c1ccc(/C=C/c2cc(-c3ccccc3)c3ccccc3n2)cc1	13	-34	-1	-3	95*	.
Cc1noc(C)c1NC(=O)N(C)C[C@H]1Oc2ccc(NC(=O)NC3CCCCC3)cc2CC(=O)N([C@H](C)CO)C[C@H]1C	.	.	.	.	-1	.
CO[C@@H]1CN(C)C(=O)c2ccc(NC(=O)c3ccccc3F)cc2OC[C@H](C)N(CC2CCOCC2)C[C@H]1C	.	.	.	.	1	.
SMILES	NPR1 activator	CaV13 FRET inh	GC-B act	N-glyco inh	Xi reactivation	Vif inh
COc1cccc(CNC(=O)COC(=O)c2ccc(-c3ccc(O)cc3)cc2)c1	1	-5	0	28*	0	13
COc1ccc(S(=O)(=O)Oc2ccc3ccccc3c2)cc1	2	-3	-3	3	0	-2
Cn1cccc1/C=N/NC(=O)c1sc2cc(Cl)ccc2c1Cl	-1	42*	-7	.	0	.
CCC(=O)N(CCC1(C(C)C)CCOC(C)(C)C1)Cc1ccco1 (stereo not drawn)	-2	-4	0	2	.	109*
Cc1ccc(NC(=O)/C=C/c2ccc([N+](=O)[O-])s2)cc1	3	-4	4	6	97*	-2
Cc1ccc(S(=O)(=O)Nc2ccc(SC(F)F)cc2)c(C)c1	1	-7	1	-3	.	61*
COc1ccc(OC)c(S(=O)(=O)Nc2ccc3c(c2)n(C)c(=O)n3C)c1	3	-7	-1	28*	0	-9
O=C(c1cnn2c(C(F)(F)F)cc(-c3cccs3)nc12)N1CCN(Cc2ccccc2)CC1	51*	-6	46*	0	.	-23
CN(C)CCNC(=O)c1cccc2[nH]c(-c3ccncc3)nc12	-1	-5	-8	68*	0	-6
CC(=O)Nc1nc2c(C)c(Cl)ccc2s1	49*	-6	-3	0	0	-4
CCc1nc2ccc(F)cc2c(C(=O)NC2CCCCC2C)c1C (stereo not drawn)	2	-3	-3	2	.	54*
C[C@H](CO)N1C[C@H](C)[C@H](CN(C)Cc2ccncc2)Oc2c(NS(=O)(=O)c3cccs3)cccc2C1=O	.	.	.	.	1	.
O=C1CSC(=S)N1/N=C/c1cc(Br)c(O)c(Br)c1	.	.	.	1	.	70*
Cc1cccn2c(=O)c3cc(C(N)=S)c(=N)n(CCCN4CCOCC4)c3nc12	14	+	-1	11	0	1
COc1cccc(S(=O)(=O)N2CC3(CN(C(=O)Nc4cccc(F)c4)[C@@H](CO)c4[nH]c5cc(OC)ccc5c43)C2)c1	.	.	.	.	0	.
CN(C)c1ccc(-c2nc3cnccn3c2Nc2ccc3c(c2)OCCO3)cc1	9	-8	1	1	0	3
CO[C@@H]1CN(C)C(=O)c2ccc(NS(C)(=O)=O)cc2OC[C@@H](C)N(Cc2cncnc2)C[C@@H]1C	.	.	.	.	0	.
COc1ccccc1-n1c(SCC(=O)Nc2cccc(S(N)(=O)=O)c2)nc2ccccc2c1=O	5	-1	6	-1	0	0
CCCNC(=O)C[C@H]1CC[C@@H]2[C@@H](COc3ccc(NC(=O)c4ccc5c(c4)OCO5)cc3C(=O)N2C)O1	.	.	.	.	0	.
CN1C(=O)c2cc(NC(=O)c3cccs3)ccc2OC[C@@H]2O[C@H](CC(=O)NCC3CC3)CC[C@H]21	.	.	.	.	0	.
